The source made the active and inactive calls. No cut-off for these calls is given here.
Columns and labels:
[1] = target: T1, Histone deacetylase (Homo sapiens) (UniProt Q13547+O15379+Q9UBN7+Q92769+Q9UQL6+Q8WUI4+Q9BY41+Q96DB2+P56524+Q9UKV0+Q969S8); assay: Inhibition of HDAC in human HeLa nuclear extract assessed as enzyme residual activity at 100 uM using Boc-Lys(acetyl)-AMC as substrate and measured after 15 mins by fluorescence assay relative to control; assay type: cell-free
Method in brief: (§1)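 Fluorometric HDAC activity kit with HeLa nuclear extract as enzyme source; compounds from 20 mM DMSO stock, tested in duplicate. Deacetylated substrate treated with lysine developer; fluorescence read after 15 min at ex 360/em 460 nm.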

[2] = Stability in 80% human plasma assessed as half life by HPLC analysis; assay type: ADME, cell-free
Method in brief: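 Plasma pooled from 13 donors (heparin), stored at −18 °C, thawed slowly, diluted to 80% v/v with 10 mM PBS pH 7.4 at 37 °C; compound added from 10 mM acetonitrile stock; aliquots taken over time, centrifuged 12000 rpm 10 min, supernatant analyzed by HPLC for half-life; duplicate or triplicate runs.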

[3] = target: T1, Histone deacetylase (Homo sapiens); assay: Inhibition of HDAC in human HeLa nuclear extract assessed as enzyme residual activity at 25 uM using Boc-Lys(acetyl)-AMC as substrate and measured after 15 mins by fluorescence assay relative to control; assay type: cell-free; method in brief: as §1
[4] = Stability of the compound in PBS buffer at pH 7.4 assessed as half life by HPLC analysis; assay type: physicochemical
[5] = system: GL261; assay: Cytotoxicity against mouse GL261 cells assessed as reduction in cell viability incubated for 48 hrs by MTS assay; assay type: functional, cell-based; settings: GL261, 48 h
[6] = system: GL261; assay: Cytotoxicity against mouse GL261 cells assessed as reduction in cell viability at 0.1 to 100 uM incubated for 48 hrs by MTS assay; assay type: functional, cell-based
[7] = target: T1, Histone deacetylase (Homo sapiens); assay: Inhibition of HDAC in human HeLa nuclear extract assessed as enzyme residual activity at 6.25 uM using Boc-Lys(acetyl)-AMC as substrate and measured after 15 mins by fluorescence assay relative to control; assay type: cell-free; method in brief: as §1
[8] = Octanol-phosphate buffered saline distribution coefficient, log D of compound at pH 7.4 at 1 mg shake for 30 mins and measured after 48 hrs by HPLC analysis; assay type: physicochemical
[9] = system: SH-SY5Y; assay: Induction of apoptosis in human SH-SY5Y cells assessed as increase in early apoptotic cells at 10 uM incubated for 48 hrs by annexinV-PE/7-AAD staining based flow cytometric analysis; assay type: functional, cell-based
Method in brief: (§2)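 SH-SY5Y cells grown on poly-D-lysine/laminin, differentiated 7 days with 10 µM retinoic acid, then exposed 48 h. Adherent plus floating cells pooled, resuspended in PBS/1% BSA, stained annexin V-PE/7-AAD and counted by flow cytometry into viable, early apoptotic, late apoptotic/necrotic; two readings per sample; three independent experiments in duplicate.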

[10] = system: SH-SY5Y; assay: Induction of apoptosis in human SH-SY5Y cells assessed as reduction in cell viability at 10 uM incubated for 48 hrs by annexinV-PE/7-AAD staining based flow cytometric analysis; assay type: functional; method in brief: as §2
[11] = system: SH-SY5Y; assay: Induction of apoptosis in human SH-SY5Y cells assessed as increase in late necrotic cells at 10 uM incubated for 48 hrs by annexinV-PE/7-AAD staining based flow cytometric analysis; assay type: functional, cell-based; method in brief: as §2
[12] = system: GL261; assay: Induction of morphological changes in mouse GL261 cells assessed as increase in cell circularity at 10 uM incubated for 48 hrs by Hoechst 33258 staining based fluorescence microscopic analysis; assay type: functional
Method in brief: (§3)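 After 48 h exposure, GL261 cells on coverslips fixed in 4% paraformaldehyde, permeabilized (0.1% Triton X-100), blocked 30 min, stained with Alexa Fluor-594 phalloidin and Hoechst 33258; ten random fields at 630×; circularity (4π·area/perimeter²) and aspect ratio traced manually on ≥120 cells per condition; three independent experiments.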

[13] = system: GL261; assay: Induction of morphological changes in mouse GL261 cells assessed as decrease in cell aspect ratio at 10 uM incubated for 48 hrs by Hoechst 33258 staining based fluorescence microscopic analysis; assay type: functional; method in brief: as §3
[14] = system: GL261; assay: Antiinvasive activity in mouse GL261 cells assessed as reduction in cell migration at 10 uM preincubated for 48 hrs and measured after 6 hrs by giemsa staining based Boyden chamber assay; assay type: functional
[15] = Drug metabolism assessed as Cu2+-mediated compound decomposition by measuring aniline formation at 33 uM measured at 1 min interval for 30 mins by UV-Vis spectrophotometric analysis
Method in brief: (§4)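 Decomposition monitored by UV-Vis spectroscopy in methanolic solutions containing Cu2+ or Zn2+.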

[16] = Drug metabolism assessed as Zn2+-mediated compound decomposition by measuring aniline formation at 33 uM measured at 30 mins interval for 12 hrs by UV-vis spectrophotometric analysis; method in brief: as §4
[17] = Drug metabolism assessed as Zn2+-mediated compound decomposition by measuring aniline formation 33 uM measured at 1 min interval for 30 mins by UV-Vis spectrophotometric analysis; method in brief: as §4
[18] = system: GL261; assay: Induction of apoptosis in mouse GL261 cells assessed as reduction in cell viability at 10 uM incubated for 48 hrs by annexinV-PE/7-AAD staining based flow cytometric analysis; assay type: functional
Method in brief: (§5)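 GL261 cells exposed 48 h; trypsinized adherent cells combined with medium cells, pelleted, resuspended in PBS/1% BSA, stained with annexin V-PE/7-AAD; flow cytometry gating viable (both negative), early apoptotic (annexin+/7-AAD−), late apoptotic/dead (both positive); two readings per sample; three independent experiments in duplicate.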

[19] = system: GL261; assay: Induction of apoptosis in mouse GL261 cells assessed as increase in early apoptotic cells at 10 uM incubated for 48 hrs by annexinV-PE/7-AAD staining based flow cytometric analysis; assay type: functional, cell-based; method in brief: as §5
[20] = target: T1, Histone deacetylase (Homo sapiens); assay: Inhibition of HDAC in human HeLa nuclear extract assessed as enzyme residual activity at 1 uM using Boc-Lys(acetyl)-AMC as substrate and measured after 15 mins by fluorescence assay relative to control; assay type: cell-free; method in brief: as §1
[21] = target: T1, Histone deacetylase (Homo sapiens); assay: Inhibition of HDAC in human HeLa nuclear extract assessed as enzyme residual activity at 100 nM using Boc-Lys(acetyl)-AMC as substrate and measured after 15 mins by fluorescence assay relative to control; assay type: cell-free; method in brief: as §1
[22] = target: T1, Histone deacetylase (Homo sapiens); assay: Inhibition of HDAC in human HeLa nuclear extract assessed as enzyme residual activity at 10 nM using Boc-Lys(acetyl)-AMC as substrate and measured after 15 mins by fluorescence assay relative to control; assay type: cell-free; method in brief: as §1
[23] = Induction of alkylation in 5'-GGGAGA-3' single stranded DNA (unknown origin) at ssDNA to compound concentration ratio of 1:250M incubated for 1 hr by ESI-MS analysis
Method in brief: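 Single-stranded oligonucleotide incubated with the compound in 10 mM ammonium bicarbonate buffer, pH 8.3, at 37 °C. Aliquots were taken at intervals and extracted three times with ethyl acetate, then centrifuged. The aqueous phase was analysed by flow-injection ESI(−) HRMS in 50:50 water/acetonitrile with 0.1% formic acid. Run in triplicate.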

[24] = system: GL261; assay: Induction of apoptosis in mouse GL261 cells assessed as increase in late apoptotic cells at 10 uM incubated for 48 hrs by annexinV-PE/7-AAD staining based flow cytometric analysis; assay type: functional, cell-based; method in brief: as §5
[25] = system: GL261; assay: Induction of apoptosis in mouse GL261 cells assessed as increase in necrotic cells at 10 uM incubated for 48 hrs by annexinV-PE/7-AAD staining based flow cytometric analysis; assay type: functional, cell-based; method in brief: as §5

Compound | Activity [1] | half-life [2] | Activity [3] | half-life [4] | IC50 [5] | Activity [7] | logD at 30 min [8] | further results
CCC(CC)C(=O)N(C)/N=N/c1ccc(C#N)cc1 | 95.1% | > 40 h | 97.2% | > 40 h | > 100 µM | 97.7% | 3.76 | Activity [6]: inactive
CC(C)C(=O)N(C)/N=N/c1ccc(C#N)cc1 | 77.6% | 13.9 h | 92.7% | > 40 h | > 100 µM | 95.9% | 2.95 | Activity [6]: inactive
Cn1nnc2c(C(N)=O)ncn2c1=O [TEMOZOLOMIDE] |  |  |  | 2 h | > 100 µM |  |  | Activity [9]: Active; Activity [10]: Active; Activity [11]: Active; Activity [12]: inactive; Activity [13]: inactive; Activity [14]: Active
CCCC(CCC)C(=O)N(C)/N=N/c1ccc(C)cc1 | 89% | > 40 h | 93.5% | 31.3 h | > 100 µM | 94.5% | 4.98 | 
CCCC(CCC)C(=O)N(C)/N=N/c1ccc(C(C)=O)cc1 | 85.8% | > 40 h | 94.8% | > 40 h | 47 µM | 98.6% | 4.56 | 
CCOC(=O)c1ccc(/N=N/NC)cc1 |  |  |  |  |  |  |  | Drug metabolism [15]: Metabolite detected; Drug metabolism [16]: Metabolite detected
CCCC(=O)N(C)/N=N/c1ccc(C#N)cc1 | 54.9% | 15.2 h | 72.5% | > 40 h | > 100 µM | 97.1% | 3.19 | Activity [6]: inactive; Drug metabolism [15]: Metabolite not detected; Drug metabolism [17]: Metabolite not detected
CCCC(CCC)C(=O)N(C)/N=N/c1ccc(C(=O)OCC)cc1 | 55.3% | > 40 h | 79.8% | 34.1 h | > 100 µM | 88.3% | 4.95 | Drug metabolism [15]: Metabolite not detected; Drug metabolism [17]: Metabolite not detected
CCCC(CCC)C(=O)N(C)/N=N/c1ccc(C(=O)OC)cc1 | 92.7% | > 40 h | 97.3% | 31.4 h | 6.7 µM | 92.9% | 4.7 | Activity [18]: Active; Activity [19]: Active; Activity [9]: Active; Activity [10]: Active; Activity [11]: Active; Activity [12]: Active; Activity [13]: Active; Activity [14]: Active
CCCC(CCC)C(=O)N(C)/N=N/c1ccc(Br)cc1 | 82.5% | > 40 h | 95.6% | 30.4 h | 80.6 µM | 98.9% | 4.81 | 
O=C(/C=C/c1ccc2c(c1)C(=O)CC1(CCN(Cc3ccccc3)CC1)C2)NO |  |  |  |  |  |  |  | Activity [20]: 10.9%; Activity [21]: 52.4%; Activity [22]: 91%
CN=NNc1ccc(C#N)cc1 |  |  |  |  |  |  |  | Activity [23]: Active; Drug metabolism [15]: Metabolite detected; Drug metabolism [16]: Metabolite detected
CCCC(CCC)C(=O)N(C)/N=N/c1ccc(Cl)cc1 | 66.4% | > 40 h | 85.8% | 27.3 h | 58.4 µM | 93% | 4.62 | 
CCCC(CCC)C(=O)N(C)/N=N/c1ccc(C(N)=O)cc1 | 79.8% | > 40 h | 91.6% | > 40 h | 11.9 µM | 90.5% | 3.68 | Activity [18]: Active; Activity [19]: Active; Activity [24]: Active; Activity [25]: Active; Activity [9]: Active; Activity [10]: Active; Activity [11]: Active; Activity [12]: Active; Activity [13]: Active; Activity [14]: Active

Reference: ChEMBL document CHEMBL4393663, “Targeting gliomas with triazene-based hybrids: Structure-activity relationship, mechanistic study and stability” (Eur J Med Chem, 2019)
